In publication PMC2018624 (Nucleic Acids Research, 2007):
Square brackets hold non-standard residues; d marks the D form. Ends that are not written are not given here. Peptide text beside a SMILES is read from it. * marks the point of attachment. Biotin = O=C1N[C@H]2[C@H](CS[C@H]2CCCCC(=O)*)N1; pS = N[C@@H](COP(=O)(O)O)C(=O)O

Tests used:
[1] = tested on: 53BP1 Ser25 phosphorylation in HEK293 cells; assay: IR-induced phosphorylation of 53BP1 Ser25 in HEK293 cells; assay type: cell-based; settings: 10 μM inhibitor pre-incubated 1 h, IR 10 Gy, western blot
[2] = tested on: Chk2 Thr68 phosphorylation in HEK293 cells; assay: IR-induced phosphorylation of Chk2 at Thr68; assay type: cell-based; settings: HEK293, IR 3 Gy, siRNA depletion or rescue, western blot
U2OS cells = assay: hPTIP nuclear focus formation after IR in U2OS cells; assay type: cell-based; settings: 15 Gy IR, 45 min recovery
Procedure, shortened: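 U2OS cells on glass coverslips transiently transfected with wild-type or point-mutant FLAG-hPTIP. Irradiated 0 or 15 Gy, recovered 45 min at 37°C, then fixed, permeabilised and blocked. Anti-FLAG or anti-53BP1 (1 µg/ml) 60 min at room temperature, then Alexa488/594 secondaries (2 µg/ml) 60 min. Fluorescence microscopy; anti-FLAG foci counted in ~200 transfected cells; mean ± SD.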

full-length HA-53BP1 = assay: Co-immunoprecipitation of mutant FLAG-hPTIP with HA-53BP1 after IR; assay type: cell-based, human; settings: HEK293, IR 0 or 20 Gy, anti-FLAG immunoprecipitates
[3] = biological target: hPTIP BRCT domain pair C2 (Homo sapiens, UniProt Q6ZW49); assay: BiaCore binding to hPTIP BRCT pair C2 alone
FLAG-hPTIP = assay: Co-immunoprecipitation of mutant HA-53BP1 with FLAG-hPTIP after IR; assay type: cell-based, human; settings: HEK293, IR 0 or 20 Gy, anti-FLAG immunoprecipitates
Procedure, shortened: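 HEK293 cells in DMEM with 10% FBS and penicillin/streptomycin at 37°C, 5% CO2. Cells co-transfected by calcium phosphate with FLAG-hPTIP and full-length HA-53BP1 carrying Ser/Thr→Ala mutations at ATM S/T-Q motifs. Cells irradiated at 0 or 20 Gy and lysed. Anti-FLAG immunoprecipitates run on SDS–PAGE and western blotted to detect co-precipitated 53BP1.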

HEK293 cells = assay: 53BP1 retention at sites of DNA damage; assay type: cell-based; settings: HEK293, 10 Gy IR, 45 min recovery
53BP1 [4] = assay: GST-hPTIP BRCT retrieval of 53BP1 from extracts of irradiated HEK 293 cells; assay type: binding, human; settings: GST fusion on glutathione-sepharose, HEK 293 extract, 10 Gy IR, western blot
[5] = biological target: hPTIP-BRCT pair C1 + C2 W929A (Homo sapiens, UniProt Q6ZW49, W929A); assay: BiaCore binding to hPTIP BRCT pair C1 + C2 W929A
[6] = biological target: hPTIP-BRCT pair C1 + C2 W676A (Homo sapiens, UniProt Q6ZW49, W676A); assay: BiaCore binding to hPTIP BRCT pair C1 + C2 W676A
[7] = biological target: 53BP1 peptide Ser25(P), biotin-…p… (human); assay: SPR
[8] = biological target: 53BP1 peptide Non(P), biotin-… (human); assay: SPR
[9] = biological target: S-Q-V-F (P) peptide, biotin-GAAYDI-pSQ-VFPFAKKK
[10] = tested on: BRCA1 Ser1524 phosphorylation in HEK293 cells; assay: IR-induced phosphorylation of BRCA1 at Ser1524; assay type: cell-based; settings: HEK293, IR 3 Gy, siRNA depletion or rescue, western blot
[11] = biological target: GST-hPTIP (590–1069) W929A (human, UniProt Q6ZW49 590-1069, W929A); assay: SPR
[12] = biological target: GST-hPTIP (590–1069) W676A (human, UniProt Q6ZW49 590-1069, W676A); assay: SPR
53BP1 [13] = settings: previous report; ref [4]; cited from earlier work

Sequence of hPTIP-BRCT pair C1 + C2 W929A (Q6ZW49 590-1069 W929A): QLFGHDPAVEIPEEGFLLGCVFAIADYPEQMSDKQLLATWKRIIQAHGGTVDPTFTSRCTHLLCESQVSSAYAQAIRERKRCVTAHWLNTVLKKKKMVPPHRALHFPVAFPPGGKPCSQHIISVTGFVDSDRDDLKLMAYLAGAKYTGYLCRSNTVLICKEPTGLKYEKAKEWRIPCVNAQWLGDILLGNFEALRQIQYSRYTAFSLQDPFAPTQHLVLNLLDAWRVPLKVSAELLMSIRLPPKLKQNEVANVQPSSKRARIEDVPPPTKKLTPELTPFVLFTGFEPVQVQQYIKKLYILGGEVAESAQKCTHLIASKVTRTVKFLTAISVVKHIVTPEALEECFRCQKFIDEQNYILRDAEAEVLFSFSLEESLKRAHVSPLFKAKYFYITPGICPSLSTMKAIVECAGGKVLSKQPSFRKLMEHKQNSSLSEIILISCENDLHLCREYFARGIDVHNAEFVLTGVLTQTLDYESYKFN
Sequence of hPTIP-BRCT pair C1 + C2 W676A (Q6ZW49 590-1069 W676A): as the sequence (Q6ZW49 590-1069 W929A) above, with W87A, A340W counted along it
Sequence of GST-hPTIP (590–1069) W676A (Q6ZW49 590-1069 W676A): as the sequence (Q6ZW49 590-1069 W929A) above, with W87A, A340W counted along it
Sequence of 53BP1 peptide Ser25(P), biotin-…p… (human) (Q12888 16-35): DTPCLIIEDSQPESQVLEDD

O=c1cc(-c2cccc3c2Sc2ccccc2S3)oc(N2CCOCC2)c1 [KU55933]
IR-induced phosphorylation of 53BP1 Ser25 [1]: not in cells pre-incubated with the ATM-specific inhibitor KU55933

wild-type 53BP1: HA-53BP1 carrying a silent mutation, refractory to silencing by siRNA
phosphorylation of Chk2 at Thr68 [2]: could rescue

W929A
nuclear focus formation after IR (U2OS cells): prevented focus formation
binding of hPTIP to 53BP1 in IR-treated cells (full-length HA-53BP1): abolished

CC[C@H](C)[C@H](NC(=O)[C@H](CC(=O)O)NC(=O)[C@H](Cc1ccc(O)cc1)NC(=O)[C@H](C)NC(=O)[C@H](C)NC(=O)CNC(=O)CCCC[C@@H]1SC[C@@H]2NC(=O)N[C@@H]21)C(=O)N[C@@H](COP(=O)(O)O)C(=O)N[C@@H](CCC(N)=O)C(=O)N[C@H](C(=O)N[C@@H](Cc1ccccc1)C(=O)N1CCC[C@H]1C(=O)N[C@@H](Cc1ccccc1)C(=O)N[C@@H](C)C(=O)N[C@@H](CCCCN)C(=O)N[C@@H](CCCCN)C(=O)N[C@@H](CCCCN)C(=O)O)C(C)C [S-Q-V-F peptide] (Biotin-GAAYDI[pS]QVFPFAKKK-OH)
Kd [3]: ~0.273 µM

mutation of Ser29: 53BP1 with Ser29 singly mutated
IR-induced interaction of 53BP1 with hPTIP (FLAG-hPTIP): no effect

53BP1 Ser25Ala mutant
IR-induced interaction of 53BP1 with hPTIP (FLAG-hPTIP): abolished
retention at sites of DNA damage (HEK293 cells): indistinguishable from the wild-type protein

W676A
nuclear focus formation after IR (U2OS cells): prevented focus formation
number of nuclear foci per cell, after IR (U2OS cells; ∼200 transfected cells, almost all cells): < 10 foci
binding of hPTIP to 53BP1 in IR-treated cells (full-length HA-53BP1): abolished
retrieval of 53BP1 from cell extracts (53BP1 [4]): prevented

CC[C@H](C)[C@H](NC(=O)[C@H](CC(C)C)NC(=O)[C@H](CS)NC(=O)[C@@H]1CCCN1C(=O)[C@@H](NC(=O)[C@H](CC(=O)O)NC(=O)CCCC[C@@H]1SC[C@@H]2NC(=O)N[C@@H]21)[C@@H](C)O)C(=O)N[C@H](C(=O)N[C@@H](CCC(=O)O)C(=O)N[C@@H](CC(=O)O)C(=O)N[C@@H](COP(=O)(O)O)C(=O)N[C@@H](CCC(N)=O)C(=O)N1CCC[C@H]1C(=O)N[C@@H](CCC(=O)O)C(=O)N[C@@H](CO)C(=O)N[C@@H](CCC(N)=O)C(=O)N[C@H](C(=O)N[C@@H](CC(C)C)C(=O)N[C@@H](CCC(=O)O)C(=O)N[C@@H](CC(=O)O)C(=O)N[C@@H](CC(=O)O)C(=O)O)C(C)C)[C@@H](C)CC [Ser25(P)] (Biotin-DTPCLIIED[pS]QPESQVLEDD-OH)
Kd [5]: > 1000 µM
Kd [6]: > 1000 µM

GST-hPTIP (590–1069) (BRCT pairs C1 + C2) (from UniProt Q6ZW49 590-1069) (domain or fragment)
Kd [7]: 0.526 µM
Kd [8]: > 1000 µM

O=c1cc(N2CCOCC2)oc2c(-c3cccc4c3sc3ccccc34)cccc12 [NU7441]
IR-induced phosphorylation of 53BP1 Ser25 [1]: did not affect IR-induced phosphorylation of 53BP1 Ser25

GST-hPTIP (862–1069) (BRCT pair C2) (from UniProt Q6ZW49 862-1069) (domain or fragment)
Kd [9]: 0.273 µM

R910Q
nuclear focus formation after IR (U2OS cells): little effect on the ability of hPTIP to form foci after IR
binding of hPTIP to 53BP1 in IR-treated cells (full-length HA-53BP1): abolished
phosphorylation of BRCA1 at Ser1524 [10]: could not

B1: 53BP1 peptide Ser25(P), biotin-DTPCLIIEDpSQPESQVLEDD (peptide)
peptide: Biotin-DTPCLIIED[pS]QPESQVLEDD
Kd [11]: > 1000 µM
Kd [12]: > 1000 µM

B2: hPTIP BRCT pair C2: bacterially expressed GST-hPTIP (862–1069) (protein, UniProt Q6ZW49 862-1069, looked up, fragment)
chain: TPELTPFVLFTGFEPVQVQQYIKKLYILGGEVAESAQKCTHLIASKVTRTVKFLTAISVVKHIVTPEWLEECFRCQKFIDEQNYILRDAEAEVLFSFSLEESLKRAHVSPLFKAKYFYITPGICPSLSTMKAIVECAGGKVLSKQPSFRKLMEHKQNSSLSEIILISCENDLHLCREYFARGIDVHNAEFVLTGVLTQTLDYESYKFN
modifications: GST tag
retrieval of phosphorylated 53BP1 from extracts of irradiated cells (53BP1 [13]): could retrieve phosphorylated 53BP1 from extracts of irradiated cells
